# Experimental data: ChEMBL document CHEMBL4011650, “3-Hydroxy-1H-quinazoline-2,4-dione as a New Scaffold To Develop Potent and Selective Inhibitors of the Tumor-Associated Carbonic Anhydrases IX and XII” (J Med Chem, 2017)
# pKi: −log10 of the molar value.
# Tested on: not listed separately
# Experiment: Antiproliferative activity against human HT-29 cells assessed as cell viability at 100 uM after 72 hrs under normoxic conditions by MTT assay relative to control
# Format: cell-based
# Settings: read-out: Activity
# How it was run: (§1)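 HT-29 cells in high-glucose DMEM with 20% FBS were seeded at 1·10^4/well and treated 24 h later. Incubation was under normoxia (20% O2, air with 5% CO2) at 37 °C for 16, 48 or 72 h. Viability was read by MTT reduction (1 mg/ml, 30 min), with formazan in DMSO read at 550 nm, relative to untreated control set at 100%. Quadruplicates on at least three cell batches.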
row,SMILES,"viability at 72 h, 100 µM [%]"
1,O=c1[nH]c2cc(Cl)cc(Cl)c2c(=O)n1O,95.9
2,O=c1[nH]c2cc(Cl)c(Cl)cc2c(=O)n1O,73.5
3,O=C1C=CCN1c1cc2c(=O)n(O)c(=O)[nH]c2cc1Cl,57.3

# Tested on: not listed separately
# Experiment: Antiproliferative activity against human HT-29 cells assessed as cell viability at 100 uM after 48 hrs under normoxic conditions by MTT assay relative to control
# Format: cell-based
# Settings: read-out: Activity
# How it was run: as §1
row,SMILES,"viability at 48 h, 100 µM [%]"
1,O=c1[nH]c2cc(Cl)cc(Cl)c2c(=O)n1O,93.8
2,O=c1[nH]c2cc(Cl)c(Cl)cc2c(=O)n1O,91
3,O=C1C=CCN1c1cc2c(=O)n(O)c(=O)[nH]c2cc1Cl,56.2

# Tested on: HT-29
# Experiment: Antiproliferative activity against human HT-29 cells assessed as cell viability at 30 uM after 48 hrs under hypoxic conditions by MTT assay relative to control
# Format: functional
# Settings: HT-29, 48 h, read-out: Activity
# How it was run: (§2)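 HT-29 cells were grown in high-glucose DMEM with 20% FBS, seeded at 1·10^4/well and dosed 24 h later. Incubation was in a hypoxic chamber (0.1% O2, 5% CO2, balance N2) for 16, 48 or 72 h. Cells were washed, given MTT 1 mg/ml for 30 min at 37 °C, and formazan was dissolved in DMSO and read at 550 nm. Viability is % of untreated control, mean ± S.E.M.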
row,SMILES,viability at 30 µM [%]
1,O=c1[nH]c2cc(Cl)cc(Cl)c2c(=O)n1O,101
2,O=c1[nH]c2cc(Cl)c(Cl)cc2c(=O)n1O,106
3,O=C1C=CCN1c1cc2c(=O)n(O)c(=O)[nH]c2cc1Cl,50.6

# Tested on: not listed separately
# Experiment: Antiproliferative activity against human HT-29 cells assessed as cell viability at 300 uM after 48 hrs under normoxic conditions by MTT assay relative to control
# Format: cell-based
# Settings: read-out: Activity
# How it was run: as §1
row,SMILES,"viability at 48 h, 300 µM [%]"
1,O=c1[nH]c2cc(Cl)cc(Cl)c2c(=O)n1O,91
2,O=c1[nH]c2cc(Cl)c(Cl)cc2c(=O)n1O,9.44
3,O=C1C=CCN1c1cc2c(=O)n(O)c(=O)[nH]c2cc1Cl,106

# Tested on: HT-29
# Experiment: Antiproliferative activity against human HT-29 cells assessed as cell viability at 300 uM after 72 hrs under hypoxic conditions by MTT assay relative to control
# Format: functional
# Settings: HT-29, 72 h, read-out: Activity
# How it was run: as §2
row,SMILES,viability at 300 µM [%]
1,O=c1[nH]c2cc(Cl)cc(Cl)c2c(=O)n1O,78.9
2,O=c1[nH]c2cc(Cl)c(Cl)cc2c(=O)n1O,24.5
3,O=C1C=CCN1c1cc2c(=O)n(O)c(=O)[nH]c2cc1Cl,65.2

# Tested on: HT-29
# Experiment: Antiproliferative activity against human HT-29 cells assessed as cell viability at 100 uM after 72 hrs under hypoxic conditions by MTT assay relative to control
# Format: functional
# Settings: HT-29, 72 h, read-out: Activity
# How it was run: as §2
row,SMILES,viability at 100 µM [%]
1,O=c1[nH]c2cc(Cl)cc(Cl)c2c(=O)n1O,87
2,O=c1[nH]c2cc(Cl)c(Cl)cc2c(=O)n1O,78.1
3,O=C1C=CCN1c1cc2c(=O)n(O)c(=O)[nH]c2cc1Cl,45.7

# Target: Carbonic anhydrase 1 (Homo sapiens, UniProt P00915)
# Sequence (P00915 whole entry): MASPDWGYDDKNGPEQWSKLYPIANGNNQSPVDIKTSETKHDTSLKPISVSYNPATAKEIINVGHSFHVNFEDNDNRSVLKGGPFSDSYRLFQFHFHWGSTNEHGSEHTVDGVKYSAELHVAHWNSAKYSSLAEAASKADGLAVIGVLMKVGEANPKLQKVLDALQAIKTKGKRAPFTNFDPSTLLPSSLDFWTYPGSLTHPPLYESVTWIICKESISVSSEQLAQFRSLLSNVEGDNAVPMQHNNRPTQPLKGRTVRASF
# Experiment: Inhibition of recombinant human carbonic anhydrase 1 preincubated for 15 mins prior to testing by phenol red based stopped-flow CO2 hydration assay
# Settings: not given
row,SMILES,pKi
1,O=c1[nH]c2cc(Cl)cc(Cl)c2c(=O)n1O,< 5.00
2,O=c1[nH]c2cc(Cl)c(Cl)cc2c(=O)n1O,< 5.00
3,O=C1C=CCN1c1cc2c(=O)n(O)c(=O)[nH]c2cc1Cl,< 5.00

# Target: Carbonic anhydrase 9 (Homo sapiens, UniProt Q16790)
# Settings: not given
row,SMILES,pKi
1,O=c1[nH]c2cc(Cl)cc(Cl)c2c(=O)n1O,8.11
2,O=c1[nH]c2cc(Cl)c(Cl)cc2c(=O)n1O,8.09
3,O=C1C=CCN1c1cc2c(=O)n(O)c(=O)[nH]c2cc1Cl,8.08

# Tested on: HT-29
# Experiment: Antiproliferative activity against human HT-29 cells assessed as cell viability at 300 uM after 48 hrs under hypoxic conditions by MTT assay relative to control
# Format: functional
# Settings: HT-29, 48 h, read-out: Activity
# How it was run: as §2
row,SMILES,viability at 300 µM [%]
1,O=c1[nH]c2cc(Cl)cc(Cl)c2c(=O)n1O,104
2,O=c1[nH]c2cc(Cl)c(Cl)cc2c(=O)n1O,14.8
3,O=C1C=CCN1c1cc2c(=O)n(O)c(=O)[nH]c2cc1Cl,88.9

# Tested on: HT-29
# Experiment: Antiproliferative activity against human HT-29 cells assessed as cell viability at 100 uM after 48 hrs under hypoxic conditions by MTT assay relative to control
# Format: functional
# Settings: HT-29, 48 h, read-out: Activity
# How it was run: as §2
row,SMILES,viability at 100 µM [%]
1,O=c1[nH]c2cc(Cl)cc(Cl)c2c(=O)n1O,102
2,O=c1[nH]c2cc(Cl)c(Cl)cc2c(=O)n1O,76
3,O=C1C=CCN1c1cc2c(=O)n(O)c(=O)[nH]c2cc1Cl,60.1

# Tested on: HT-29
# Experiment: Antiproliferative activity against human HT-29 cells assessed as cell viability at 30 uM after 72 hrs under hypoxic conditions by MTT assay relative to control
# Format: functional
# Settings: HT-29, 72 h, read-out: Activity
# How it was run: as §2
row,SMILES,viability at 30 µM [%]
1,O=c1[nH]c2cc(Cl)cc(Cl)c2c(=O)n1O,93
2,O=c1[nH]c2cc(Cl)c(Cl)cc2c(=O)n1O,93.3
3,O=C1C=CCN1c1cc2c(=O)n(O)c(=O)[nH]c2cc1Cl,20.6

# Tested on: not listed separately
# Experiment: Antiproliferative activity against human HT-29 cells assessed as cell viability at 30 uM after 72 hrs under normoxic conditions by MTT assay relative to control
# Format: cell-based
# Settings: read-out: Activity
# How it was run: as §1
row,SMILES,"viability at 72 h, 30 µM [%]"
1,O=c1[nH]c2cc(Cl)cc(Cl)c2c(=O)n1O,94.2
2,O=c1[nH]c2cc(Cl)c(Cl)cc2c(=O)n1O,107
3,O=C1C=CCN1c1cc2c(=O)n(O)c(=O)[nH]c2cc1Cl,36.4

# Tested on: not listed separately
# Experiment: Antiproliferative activity against human HT-29 cells assessed as cell viability at 300 uM after 72 hrs under normoxic conditions by MTT assay relative to control
# Format: cell-based
# Settings: read-out: Activity
# How it was run: as §1
row,SMILES,"viability at 72 h, 300 µM [%]"
1,O=c1[nH]c2cc(Cl)cc(Cl)c2c(=O)n1O,94.9
2,O=c1[nH]c2cc(Cl)c(Cl)cc2c(=O)n1O,20.6
3,O=C1C=CCN1c1cc2c(=O)n(O)c(=O)[nH]c2cc1Cl,68.3

# Target: Carbonic anhydrase 2 (Homo sapiens, UniProt P00918)
# Experiment: Inhibition of recombinant human carbonic anhydrase 2 preincubated for 15 mins prior to testing by phenol red based stopped-flow CO2 hydration assay
# Settings: not given
row,SMILES,pKi
1,O=c1[nH]c2cc(Cl)cc(Cl)c2c(=O)n1O,< 5.00
2,O=c1[nH]c2cc(Cl)c(Cl)cc2c(=O)n1O,< 5.00
3,O=C1C=CCN1c1cc2c(=O)n(O)c(=O)[nH]c2cc1Cl,< 5.00

# Tested on: not listed separately
# Experiment: Antiproliferative activity against human HT-29 cells assessed as cell viability at 30 uM after 48 hrs under normoxic conditions by MTT assay relative to control
# Format: cell-based
# Settings: read-out: Activity
# How it was run: as §1
row,SMILES,"viability at 48 h, 30 µM [%]"
1,O=c1[nH]c2cc(Cl)cc(Cl)c2c(=O)n1O,92.6
2,O=c1[nH]c2cc(Cl)c(Cl)cc2c(=O)n1O,93.4
3,O=C1C=CCN1c1cc2c(=O)n(O)c(=O)[nH]c2cc1Cl,48.5
